From ChEMBL document CHEMBL1154430, “Synthesis, characterization and pharmacological evaluation of amide prodrugs of ketorolac” (Eur J Med Chem, 2008)

Legend:
[1] = Solubility in water; format: physicochemical; details: buffer
[2] = Solubility in 1.0N HCl; format: physicochemical; details: buffer
[3] = Chloroform-PBS partition coefficient, log K at pH 7.4; format: physicochemical
[4] = Chloroform-acidic buffer partition coefficient, log K at pH 1.4; format: physicochemical
[5] = Protein binding in plasma in pH 7.4 at 20 ug/ml by spectrophotometry; format: ADME, cell-free; details: read-out: PB (converted)
In short: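 Prodrug solution in PBS pH 7.4. Membrane washed with distilled water, then with pH 7.4 buffer, before use. Withdrawn samples diluted with 1 mL phosphate buffer and prodrug concentration measured spectrophotometrically.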

[6] = Metabolic stability in stimulated intestinal fluid assessed as half life at 10 mg by HPLC; format: ADME; details: simulated intestinal fluid
In short: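 10 mg in 2 mL acetonitrile added to 88 mL SIF (pH 7.4). Aliquots chilled in freezing mixture to arrest hydrolysis, vortexed 5 min and centrifuged 5 min. Supernatant analysed on C18 reversed-phase HPLC (acetonitrile:water 50:50), UV at 247 nm.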

[7] = Metabolic stability in human plasma assessed as half life at 10 mg by HPLC; format: ADME, cell-free
In short: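 10 mg in 2 mL acetonitrile added to 88 mL 80% human plasma (80:20 plasma:phosphate buffer pH 7.4) at 37 ± 0.5 °C. Samples taken at 10, 20, 30, 40, 50 and 60 min and chilled in freezing mixture to stop hydrolysis. Then vortexed 5 min, centrifuged, and supernatant run on C18 reversed-phase HPLC (acetonitrile:water 50:50), UV at 247 nm.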

Rattus norvegicus [8] = test: Antiinflammatory activity against carrageenan-induced paw edema in po dosed Wistar rat at dose equivalent to 2.5 mg/kg ketorolac after 2 hrs; format: functional
In short: (§1)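 Wistar albino rats, 100–200 g, seven groups of three including control and standard. Initial right hind paw volume measured by plethysmometer before dosing. Oral dose in 1% CMC suspension, prodrugs equivalent to 2.5 mg/kg ketorolac. Anti-inflammatory activity reported as percentage at 2 and 6 h after administration.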

Rattus norvegicus [9] = test: Antiinflammatory activity against carrageenan-induced paw edema in po dosed Wistar rat at dose equivalent to 2.5 mg/kg ketorolac after 6 hrs; format: functional; in short: as §1
Rattus norvegicus [10] = test: Analgesic activity in po dosed Wistar rat […] assessed as reaction time for tail withdrawal at dose equivalent to 1.2 mg/kg of ketorolac after 30 mins by tail flick method; format: functional
In short: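 Wistar rats, 100–200 g, groups of three. Tail-flick test on a […] analgesiometer with a thermal stimulus. Current set so that more than 90% of rats flick within 5–9 s, and slow responders rejected. Dose equivalent to 1.2 mg/kg given orally in 1% sodium carboxymethylcellulose suspension. %Analgesia = [1 − […]]×100, from reaction times before (T₁) and after (T₂) dosing.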

[11] = Solubility in 0.1 N NaOH; format: physicochemical
Rattus norvegicus [12] = test: Antiinflammatory activity against carrageenan-induced paw edema in Wistar rat at 2.5 mg/kg, po after 2 hrs; format: functional; in short: as §1
Rattus norvegicus [13] = test: Antiinflammatory activity against carrageenan-induced paw edema in Wistar rat at 2.5 mg/kg, po after 6 hrs; format: functional; in short: as §1
Rattus norvegicus [14] = test: Gastrointestinal toxicity in Wistar rat assessed as ulcerogenic indicates at dose equivalent to 1.2 mg/kg of ketorolac orally administered for 5 days; format: organism-based; design: dose 1.2 mg/kg, route oral; details: in vivo, po, 120 h
In short: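 Male Wistar rats, 130–150 g, groups of three including control and standard. Suspended in 2% w/v acacia and given orally at dose equivalent to 1.2 mg/kg ketorolac daily for 5 days. Rats fasted after the last dose, then decapitated. Stomach opened and washed, and lesions larger than 0.5 mm counted visually under a 2× binocular magnifier.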

[15] = chloroform/acidic buffer, pH 1.4

solubility [1]	solubility [2]	K ([3]; chloroform/PBS, pH 7.4)	K [4, 15]	fraction unbound at 20 ug/ml [5]	half-life [6] [h]	half-life [7] [h]	K [3]	K [4]	solubility [11]	Compound	Activity (Rattus norvegicus [8]) [%]	Activity (Rattus norvegicus [9]) [%]	Activity (Rattus norvegicus [10]) [%]	Activity (Rattus norvegicus [12]) [%]	Activity (Rattus norvegicus [13]) [%]	UI (Rattus norvegicus [14])
Insoluble	Insoluble	18.26	330.12	0.55	2.13	0.45	–	–	–	CCOC(=O)CC(NC(=O)C1CCn2c(C(=O)c3ccccc3)ccc21)C(=O)OCC (racemic)	44	57.72	54	–	–	–
Insoluble	Insoluble	18.08	319.5	0.55	2.13	0.45	–	–	–	CCOC(=O)CCC(NC(=O)C1CCn2c(C(=O)c3ccccc3)ccc21)C(=O)OCC (racemic)	44	49	54	–	–	–
Insoluble	Insoluble	15.61	256.73	0.811	2.67	0.987	–	–	–	CCOC(=O)C(C)NC(=O)C1CCn2c(C(=O)c3ccccc3)ccc21 (racemic)	27	43	26	–	–	–
Insoluble	Insoluble	20	380.6	0.55	2.67	0.65	–	–	–	CCOC(=O)C(NC(=O)C1CCn2c(C(=O)c3ccccc3)ccc21)C(C)C (racemic)	33	49	36	–	–	–
Insoluble	Insoluble	23.09	640	0.55	2.67	1.02	–	–	–	CCOC(=O)C(CC(C)C)NC(=O)C1CCn2c(C(=O)c3ccccc3)ccc21 (racemic)	27	43	26	–	–	–
Insoluble	Insoluble	23.87	656.8	0.55	2.13	0.65	–	–	–	CCOC(=O)C(NC(=O)C1CCn2c(C(=O)c3ccccc3)ccc21)C(C)CC (racemic)	33	49	36	–	–	–
Insoluble	Insoluble	23.18	504.05	0.55	2.13	0.45	–	–	–	CCOC(=O)C(Cc1ccccc1)NC(=O)C1CCn2c(C(=O)c3ccccc3)ccc21 (racemic)	44	49	54	–	–	–
Insoluble	Insoluble	13.81	215.9	0.55	2.13	0.65	–	–	–	CCOC(=O)CNC(=O)C1CCn2c(C(=O)c3ccccc3)ccc21 (racemic)	33	49	36	–	–	–
Insoluble	Insoluble	15.33	250.25	0.621	2.67	0.882	–	–	–	CCOC(=O)CCNC(=O)C1CCn2c(C(=O)c3ccccc3)ccc21 (racemic)	33	49	–	–	–	–
Insoluble	Insoluble	–	–	0.55	2.98	0.825	21.42	429.9	–	CCOC(=O)C(Cc1c[nH]c2ccccc12)NC(=O)C1CCn2c(C(=O)c3ccccc3)ccc21 (racemic)	27	43	26	–	–	–
–	Insoluble	6.022	75.62	–	–	–	–	–	Soluble	O=C(c1ccccc1)c1ccc2n1CCC2C(=O)O (stereo unspecified) [KETOROLAC]	–	–	–	64.24	54.21	23.2
